# Measurements of several laboratories.
# Lines come from different studies, so protocols differ.
# Target: MAP kinase-activated protein kinase 3 (MAPKAPK3, Homo sapiens, UniProt Q16644)
Structure (SMILES),effect on,mode,method,concentration,endpoint,value
CC(C)(C)c1nc(-c2cccc(NS(=O)(=O)c3c(F)cccc3F)c2F)c(-c2ccnc(N)n2)s1,enzyme activity,inhibitor,radiometric,1 µM,remaining activity,92%
CCN(CC)c1ccc(C2=NNC(=O)CC2C)cc1[N+](=O)[O-] (stereo not drawn),enzyme activity,inhibitor,,10 µM,remaining activity,100%
COc1cc(/C=C/C(=O)CC(=O)/C=C/c2ccc(O)c(OC)c2)ccc1O,enzyme activity,inhibitor,,1 µM,activity vs control,76%
CCCOc1ccc(OC)c(F)c1C(=O)c1ccc(C(=O)N[C@@H]2CNC[C@H]2NC(=O)c2ccc3[nH]ncc3c2)cc1,enzyme activity,inhibitor,,10 µM,remaining activity,68%
CCN(CC)CCNC(=O)c1c(C)[nH]c(/C=C2\C(=O)Nc3ccc(F)cc32)c1C,enzyme activity,inhibitor,,0.3 µM,inhibition,-10%
Cc1ccc(NC(=O)c2ccc(C)c(C(F)(F)F)c2)cc1C#Cc1nn(C2CCC(O)CC2)c2ncnc(N)c12 (stereo not drawn),cell-free assay,,,10 µM,remaining signal,96%
COc1cc2ncnc(Nc3ccc(Oc4ccccc4)cc3C)c2cc1OC,enzyme activity,inhibitor,,1 µM,inhibition,0%
CC(C)(O)[C@H]1CC[C@H](Nc2ccc3ncc(-c4cccc(C(F)(F)F)c4)n3n2)CC1,enzyme activity,inhibitor,,1 µM,remaining activity,103%
COc1cc(Nc2cnc(C#N)c(O[C@H](C)CN(C)C)n2)ncc1-c1cnn(C)c1,enzyme activity,inhibitor,radiometric,1 µM,remaining activity,96%
Cc1ccc(Nc2nccc(N(C)c3ccc4c(C)n(C)nc4c3)n2)cc1S(N)(=O)=O,enzyme activity,inhibitor,,10 µM,inhibition,-3%
O=C(Nc1cnn(-c2csc(C(=O)NC3COC3)c2)c1)Nc1c(F)cccc1Cl,enzyme activity,inhibitor,,5 µM,remaining activity,95.6%
c1ccc(CNc2nc(N3CCOc4ccccc43)nc3c2CCCC3)cc1,target engagement in cells,inhibitor,chemoproteomics,20 mM,inhibition,-11.1%
FC(F)(F)Oc1cccc(-c2cnc3ccc(-c4ccncc4)nn23)c1,enzyme activity,inhibitor,radiometric,1 µM,activity vs control,107%
Cn1c(=O)n(-c2ccc(C(C)(C)C#N)cc2)c2c3cc(-c4cnc5ccccc5c4)ccc3ncc21,enzyme activity,inhibitor,,10 µM,remaining activity,110%
O=C1Nc2ccc(Cl)cc2C1=Cc1cc(Cl)c(O)c(Cl)c1,cell-free assay,,,0.5 µM,remaining signal,88.4%
CCCCNc1ncc2c(-c3ccc(F)cc3)nn(C[C@H]3CC[C@H](N)CC3)c2n1,target engagement in cells,inhibitor,chemoproteomics,20 mM,inhibition,6.1%
CNC(=O)c1cc(Oc2ccc(NC(=O)Nc3ccc(Cl)c(C(F)(F)F)c3)cc2)ccn1,enzyme activity,inhibitor,,10 µM,inhibition,-5%
CN1CC(Oc2cnc(C#N)cc2-c2ccn3nc(NC(=O)C4CC4)cc3c2)C1,enzyme activity,inhibitor,,1 µM,inhibition,-1%
